Data from ChEMBL document CHEMBL5058577, “EUbOPEN Chemogenomics Library 2 (Multiplex)” (2022).

Test system: Fibroblast
Assay: Multiplex assay against human fibroblast
Format: toxicity, cell-based
In short: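 Four dyes were applied at seeding to live cells: Hoechst33342, BioTracker Green Microtubule Cytoskeleton Dye, MitoTracker Red and Annexin V Alexa Fluor 680. Imaging after compound addition used a CQ1 microscope at 37°C and 5% CO2. CellPathfinder machine-learning gating then sorted cells into Hoechst high-intensity objects or normal cells, normal cells into healthy, pyknosed or fragmented nuclei, and pyknosed cells into mitotic or apoptotic, with tubulin, mitochondrial-mass and membrane-permeability phenotypes given as per cents of healthy-nucleus cells.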

[1] = 12 h, 1 µM, compound concentration 1 uM, replicate 1
[2] = 12 h, 1 µM, compound concentration 1 uM, replicate 2
[3] = 12 h, 10 µM, compound concentration 10 uM, replicate 1
[4] = 12 h, 10 µM, compound concentration 10 uM, replicate 2
[5] = 24 h, 1 µM, compound concentration 1 uM, replicate 1
[6] = 24 h, 1 µM, compound concentration 1 uM, replicate 2
[7] = 24 h, 10 µM, compound concentration 10 uM, replicate 1
[8] = 24 h, 10 µM, compound concentration 10 uM, replicate 2
[9] = 48 h, 1 µM, compound concentration 1 uM, replicate 1
[10] = 48 h, 1 µM, compound concentration 1 uM, replicate 2
[11] = 48 h, 10 µM, compound concentration 10 uM, replicate 1
[12] = 48 h, 10 µM, compound concentration 10 uM, replicate 2

## CC[C@@H](C)Nc1nc(C)nc2c(-c3ccc(OC)nc3C)c(C)nn12 [PEXACERFONT]
[1]
  Population Apoptotic (%): 40%
  Population Fragmented Nuclei (%): 12%
  Population Healthy Nuclei (%): 66%
  Population Hoechst High Intensity Objects (%): 1%
  Population Membrane Permeable-Phenotype (%): 2%
  Population Mitochondria Different-Phenotype (%): 4%
  Population Mitotic Cells (%): 60%
  Population Normal (%): 98%
  Population Pyknosed Nuclei (%): 20%
  Population Tubulin-Different-Phenotype (%): 35%
  Total Cell Count: 147
[2]
  Population Apoptotic (%): 25%
  Population Fragmented Nuclei (%): 32%
  Population Healthy Nuclei (%): 44%
  Population Hoechst High Intensity Objects (%): 2%
  Population Membrane Permeable-Phenotype (%): 15%
  Population Mitotic Cells (%): 75%
  Population Normal (%): 97%
  Population Pyknosed Nuclei (%): 24%
  Population Tubulin-Different-Phenotype (%): 65%
  Total Cell Count: 103
[3]
  Population Apoptotic (%): 43%
  Population Fragmented Nuclei (%): 15%
  Population Healthy Nuclei (%): 55%
  Population Hoechst High Intensity Objects (%): 2%
  Population Membrane Permeable-Phenotype (%): 0%
  Population Mitochondria Different-Phenotype (%): 19%
  Population Mitotic Cells (%): 56%
  Population Normal (%): 97%
  Population Pyknosed Nuclei (%): 29%
  Population Tubulin-Different-Phenotype (%): 62%
  Total Cell Count: 143
[4]
  Population Apoptotic (%): 38%
  Population Fragmented Nuclei (%): 21%
  Population Healthy Nuclei (%): 40%
  Population Hoechst High Intensity Objects (%): 8%
  Population Membrane Permeable-Phenotype (%): 7%
  Population Mitochondria Different-Phenotype (%): 9%
  Population Mitotic Cells (%): 61%
  Population Normal (%): 91%
  Population Pyknosed Nuclei (%): 38%
  Population Tubulin-Different-Phenotype (%): 68%
  Total Cell Count: 147
[5]
  Population Apoptotic (%): 52%
  Population Fragmented Nuclei (%): 16%
  Population Healthy Nuclei (%): 70%
  Population Hoechst High Intensity Objects (%): 1%
  Population Membrane Permeable-Phenotype (%): 0%
  Population Mitochondria Different-Phenotype (%): 3%
  Population Mitotic Cells (%): 47%
  Population Normal (%): 98%
  Population Pyknosed Nuclei (%): 13%
  Population Tubulin-Different-Phenotype (%): 38%
  Total Cell Count: 157
[6]
  Population Apoptotic (%): 47%
  Population Fragmented Nuclei (%): 35%
  Population Healthy Nuclei (%): 42%
  Population Hoechst High Intensity Objects (%): 3%
  Population Membrane Permeable-Phenotype (%): 20%
  Population Mitochondria Different-Phenotype (%): 2%
  Population Mitotic Cells (%): 52%
  Population Normal (%): 96%
  Population Pyknosed Nuclei (%): 22%
  Population Tubulin-Different-Phenotype (%): 61%
  Total Cell Count: 108
[7]
  Population Apoptotic (%): 37%
  Population Fragmented Nuclei (%): 16%
  Population Healthy Nuclei (%): 56%
  Population Hoechst High Intensity Objects (%): 1%
  Population Membrane Permeable-Phenotype (%): 2%
  Population Mitochondria Different-Phenotype (%): 10%
  Population Mitotic Cells (%): 62%
  Population Normal (%): 98%
  Population Pyknosed Nuclei (%): 27%
  Population Tubulin-Different-Phenotype (%): 68%
  Total Cell Count: 139
[8]
  Population Apoptotic (%): 38%
  Population Fragmented Nuclei (%): 18%
  Population Healthy Nuclei (%): 47%
  Population Hoechst High Intensity Objects (%): 7%
  Population Membrane Permeable-Phenotype (%): 20%
  Population Mitochondria Different-Phenotype (%): 6%
  Population Mitotic Cells (%): 61%
  Population Normal (%): 92%
  Population Pyknosed Nuclei (%): 33%
  Population Tubulin-Different-Phenotype (%): 76%
  Total Cell Count: 143
[9]
  Population Apoptotic (%): 54%
  Population Fragmented Nuclei (%): 15%
  Population Healthy Nuclei (%): 69%
  Population Hoechst High Intensity Objects (%): 8%
  Population Membrane Permeable-Phenotype (%): 1%
  Population Mitochondria Different-Phenotype (%): 0%
  Population Mitotic Cells (%): 45%
  Population Normal (%): 91%
  Population Pyknosed Nuclei (%): 15%
  Population Tubulin-Different-Phenotype (%): 30%
  Total Cell Count: 160
[10]
  Population Apoptotic (%): 25%
  Population Fragmented Nuclei (%): 40%
  Population Healthy Nuclei (%): 45%
  Population Hoechst High Intensity Objects (%): 1%
  Population Membrane Permeable-Phenotype (%): 26%
  Population Mitochondria Different-Phenotype (%): 4%
  Population Mitotic Cells (%): 75%
  Population Normal (%): 98%
  Population Pyknosed Nuclei (%): 14%
  Population Tubulin-Different-Phenotype (%): 52%
  Total Cell Count: 113
[11]
  Population Apoptotic (%): 87%
  Population Fragmented Nuclei (%): 23%
  Population Healthy Nuclei (%): 53%
  Population Hoechst High Intensity Objects (%): 3%
  Population Membrane Permeable-Phenotype (%): 0%
  Population Mitochondria Different-Phenotype (%): 14%
  Population Mitotic Cells (%): 12%
  Population Normal (%): 96%
  Population Pyknosed Nuclei (%): 22%
  Population Tubulin-Different-Phenotype (%): 62%
  Total Cell Count: 144
[12]
  Population Apoptotic (%): 52%
  Population Fragmented Nuclei (%): 32%
  Population Healthy Nuclei (%): 50%
  Population Hoechst High Intensity Objects (%): 4%
  Population Membrane Permeable-Phenotype (%): 12%
  Population Mitochondria Different-Phenotype (%): 9%
  Population Mitotic Cells (%): 47%
  Population Normal (%): 95%
  Population Pyknosed Nuclei (%): 16%
  Population Tubulin-Different-Phenotype (%): 76%
  Total Cell Count: 134
